From BindingDB's records for doi:10.1021/acsmedchemlett.0c00095 (Gilead Sciences, 2020)

Molecular target: Phosphatidylinositol 3-kinase regulatory subunit alpha/4,5-bisphosphate 3-kinase catalytic subunit beta isoform (Homo sapiens, UniProt P27986+P42338)
Assay: Inhibition of recombinant human full-length N-terminal His6-tagged p110beta/human recombinant full-length untagged p85alpha expressed in baculovirus infected Sf21 insect cells using PIP2 as substrate after 30 mins in presence of ATP at 2xKm concentration by TR-FRET assay
Outline: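 Class I PI3K isoforms assayed in vitro for kinase inhibition with ATP at 2Km steady-state concentration; IC50 values averaged over at least 2 determinations.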

Phosphatidylinositol 3-kinase regulatory subunit alpha/4,5-bisphosphate 3-kinase catalytic subunit beta isoform, sequence (P27986 whole entry, canonical isoform): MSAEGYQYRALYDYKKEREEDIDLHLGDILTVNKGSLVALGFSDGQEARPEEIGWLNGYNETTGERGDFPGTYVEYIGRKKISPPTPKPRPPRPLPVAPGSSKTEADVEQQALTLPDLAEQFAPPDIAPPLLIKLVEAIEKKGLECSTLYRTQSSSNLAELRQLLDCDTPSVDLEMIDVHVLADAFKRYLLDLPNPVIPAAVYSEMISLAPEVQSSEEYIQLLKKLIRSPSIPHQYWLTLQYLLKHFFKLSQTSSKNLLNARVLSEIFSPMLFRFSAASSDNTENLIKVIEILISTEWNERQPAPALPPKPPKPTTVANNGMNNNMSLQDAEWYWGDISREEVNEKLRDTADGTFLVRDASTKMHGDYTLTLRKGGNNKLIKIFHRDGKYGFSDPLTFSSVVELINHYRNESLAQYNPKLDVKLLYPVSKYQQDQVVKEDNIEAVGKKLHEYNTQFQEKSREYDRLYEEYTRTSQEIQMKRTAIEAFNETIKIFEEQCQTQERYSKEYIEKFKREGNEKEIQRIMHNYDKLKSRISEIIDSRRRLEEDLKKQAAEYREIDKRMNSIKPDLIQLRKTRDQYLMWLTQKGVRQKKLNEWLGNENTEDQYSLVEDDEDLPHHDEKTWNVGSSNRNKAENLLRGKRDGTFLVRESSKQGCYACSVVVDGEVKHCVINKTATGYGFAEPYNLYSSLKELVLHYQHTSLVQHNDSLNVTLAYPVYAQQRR
Phosphatidylinositol 3-kinase regulatory subunit alpha/4,5-bisphosphate 3-kinase catalytic subunit beta isoform, sequence (P42338 whole entry, canonical isoform): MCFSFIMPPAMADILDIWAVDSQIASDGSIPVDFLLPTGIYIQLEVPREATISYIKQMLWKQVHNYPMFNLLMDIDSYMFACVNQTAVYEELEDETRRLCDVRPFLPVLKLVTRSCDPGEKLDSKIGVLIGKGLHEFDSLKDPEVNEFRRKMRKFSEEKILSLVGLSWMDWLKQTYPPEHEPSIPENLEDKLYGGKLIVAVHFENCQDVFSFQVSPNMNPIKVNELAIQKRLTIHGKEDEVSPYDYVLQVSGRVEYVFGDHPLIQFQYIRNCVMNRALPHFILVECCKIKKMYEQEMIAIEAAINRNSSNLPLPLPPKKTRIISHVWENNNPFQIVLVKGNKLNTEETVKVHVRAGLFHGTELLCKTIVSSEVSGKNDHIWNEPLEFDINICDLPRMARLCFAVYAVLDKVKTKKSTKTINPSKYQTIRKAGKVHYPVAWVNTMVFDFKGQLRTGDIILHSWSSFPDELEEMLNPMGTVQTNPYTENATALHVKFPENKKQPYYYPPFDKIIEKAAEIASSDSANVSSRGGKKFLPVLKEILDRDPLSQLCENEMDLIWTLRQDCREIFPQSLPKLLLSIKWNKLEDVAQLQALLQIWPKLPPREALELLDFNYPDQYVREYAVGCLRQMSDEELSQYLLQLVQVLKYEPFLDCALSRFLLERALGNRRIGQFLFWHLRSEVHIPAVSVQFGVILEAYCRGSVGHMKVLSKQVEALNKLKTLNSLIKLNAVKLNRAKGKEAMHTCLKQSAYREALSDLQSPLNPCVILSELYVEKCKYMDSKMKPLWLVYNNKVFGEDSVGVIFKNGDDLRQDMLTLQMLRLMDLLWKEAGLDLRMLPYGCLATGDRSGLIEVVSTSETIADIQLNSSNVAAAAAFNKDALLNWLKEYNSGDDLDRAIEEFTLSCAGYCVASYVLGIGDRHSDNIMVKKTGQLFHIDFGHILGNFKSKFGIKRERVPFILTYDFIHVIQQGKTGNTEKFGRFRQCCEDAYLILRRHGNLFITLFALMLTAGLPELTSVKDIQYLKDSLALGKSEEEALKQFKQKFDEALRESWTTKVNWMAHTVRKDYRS

SMILES | IC50 [nM]
Cc1nc2c(-c3nnc[nH]3)cc(-c3ccnc(N)c3Cl)cc2n1-c1ccnc2c(F)ccc(F)c12 [US10227350, Compound 91] | 19
Cc1nc2c(-c3nnc[nH]3)cc(-c3cc(N)ncc3F)cc2n1-c1ccnc2c(F)ccc(F)c12 [US10227350, Compound 76] | 50
Cc1nccc(-c2cc(-c3nnc[nH]3)c3nc(C)n(-c4ccnc5c(F)ccc(F)c45)c3c2)n1 [US10227350, Compound 156] | 12
Cc1nc2c(-c3nnc[nH]3)cc(-c3ccnc(C(F)F)c3)cc2n1-c1ccnc2c(F)ccc(F)c12 [US10227350, Compound 43] | 30
Cc1nc2c(-c3nnc[nH]3)cc(-c3ccnc(C#N)c3)cc2n1-c1ccnc2c(F)ccc(F)c12 [US10227350, Compound 113] | 4
Cc1cc(-c2cc(-c3nnc[nH]3)c3nc(C)n(-c4ccnc5c(F)ccc(F)c45)c3c2)ncn1 [US10227350, Compound 155] | 62
Cc1nc2c(-c3nnc[nH]3)cc(-c3c(F)cnc(N)c3F)cc2n1-c1ccnc2c(F)ccc(F)c12 [US10227350, Compound 100] | 321
Cc1nc2c(-c3nnc[nH]3)cc(-c3ccncc3)cc2n1-c1ccnc2c(F)ccc(F)c12 [US10227350, Compound 140] | 6
Cc1cc(-c2cc(-c3nnc[nH]3)c3nc(C)n(-c4ccnc5c(F)ccc(F)c45)c3c2)cc(N)n1 [US10227350, Compound 90] | 341
Clc1cccc2c(-n3cnc4c(-c5nnc[nH]5)cc(N5CCOCC5)cc43)ccnc12 [US10214519, Example 111] | 3
Cc1nc2c(-c3nnc[nH]3)cc(-c3ccnc(Cl)c3)cc2n1-c1ccnc2c(F)ccc(F)c12 [US10227350, Compound 158] | 7
CNc1nccc(-c2cc(-c3nnc[nH]3)c3nc(C)n(-c4ccnc5c(F)ccc(F)c45)c3c2)c1F [US10227350, Compound 77] | 1400
Cc1nc2c(-c3nnc[nH]3)cc(-c3ccnc(N)c3)cc2n1-c1ccnc2c(F)ccc(F)c12 [US10227350, Compound 104] | 10
Clc1cccc2c(-n3cnc4c(-c5nnc[nH]5)cc(-c5ccncc5)cc43)ccnc12 | 5
